Source: PMC4289021 (Nature, 2014)
Substitutions are numbered along the chain they refer to. pKd: −log10 of the molar value.

What was measured:
[1] = test system: RNF146 WWE domain; settings: cited from earlier work
[2] = molecular target: T1, K61D RNF146(RING-WWE) (Mus musculus, UniProt Q9CZW6, K63D); assay: ITC, iso-ADPr binding to K61D RNF146; settings: 25 °C, K61D mutant
T1 sequence (Q9CZW6 32-185 K63D): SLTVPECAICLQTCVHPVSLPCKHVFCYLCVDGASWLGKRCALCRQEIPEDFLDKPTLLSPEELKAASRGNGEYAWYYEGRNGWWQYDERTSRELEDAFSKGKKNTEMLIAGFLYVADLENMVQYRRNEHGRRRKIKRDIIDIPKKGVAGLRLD
How it was run: (§1)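 Calorimetry at 25 °C on untagged mouse RNF146(RING-WWE), wild type or site-directed mutants. Protein and iso-ADPr were exchanged by Superdex 75 SEC into 20 mM HEPES pH 7.5, 150 mM NaCl, 1 mM DTT. Cell held ~15–20 μM protein. Ligand ~500 μM in the same buffer. Both were degassed. Injections of 5 μL every 5 min, 25–40 total. Kd came from a one-site model fit.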

[3] = test system: full-length RNF146 or RNF146(RING-WWE); assay: E2~Ub/lysine reactivity assay with UbcH5; assay type: biochemical, human
How it was run: (§2)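 Mouse RNF146(RING-WWE) (residues 30–183), made from a GST-tagged construct with TEV cleavage, or His6-T7-tagged full-length RNF146. UbcH5~Ub was charged by wheat E1 (1.5 μM) with 100 μM E2, 200 μM K0 Ub, 2.5 mM MgCl2 and 2 mM ATP in PBS at 37 °C for 30 min, then SEC-purified. Final: 25 μM E2, 4 or 8 μM E3, ± iso-ADPr. Started with 40 mM L-lysine at 35 °C; sampled 1–15 min; non-reducing SDS-PAGE, Coomassie/Oriole stain.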

[4] = molecular target: RNF146 WWE domain alone; settings: previously published; cited from earlier work
[5] = molecular target: T2, RNF146(RING-WWE) (residues 30–183) (Mus musculus, UniProt Q9CZW6); assay: ITC, iso-ADPr binding to WT RNF146
T2 sequence (Q9CZW6 32-185): T1 sequence (Q9CZW6 32-185 K63D) with D32K

[6] = molecular target: T3, K61A RNF146(RING-WWE) (Mus musculus, UniProt Q9CZW6, K63A); assay: ITC, iso-ADPr binding to K61A RNF146; settings: 25 °C, K61A mutant
T3 sequence (Q9CZW6 32-185 K63A): T1 sequence (Q9CZW6 32-185 K63D) with D32A
How it was run: as §1

[7] = test system: RNF146(RING-WWE) K61D; assay: E2~Ub/lysine reactivity assay, K61D mutant; assay type: biochemical, mouse; settings: 8 μM E3, 25 μM iso-ADPr
How it was run: as §2

## Nc1ncnc2c1ncn2[C@@H]1O[C@H](COP(=O)(O)OP(=O)(O)OC[C@H]2OC(O)[C@H](O)[C@@H]2O)[C@@H](O)[C@H]1O (stereo partly drawn) [ADPr, ADP-ribose]
[1]
  binding to WWE domain: does not bind

## Nc1ncnc2c1ncn2[C@@H]1O[C@H](COP(=O)(O)O)[C@@H](O)[C@H]1O[C@@H]1O[C@H](COP(=O)(O)O)[C@@H](O)[C@H]1O [iso-ADPr]
[2]
  pKd: 6.34
[3]; 3 min after lysine addition, 1.2 equiv.
  iso-ADPr concentration up to which the rate of E2~Ub/lysine reactivity increases: 5 µM
[3]; ligand added to full-length RNF146 or RING-WWE fragment, not RING-only construct
  activation of Ub transfer from UbcH5~Ub to lysine: robust activation
[4]
  pKd: 6.43
[5]; ITC, 25 °C, one-site model
  pKd: 7.41
[5]; ratio of Kd 39 nM vs 372 nM
  binding to RNF146(RING-WWE) relative to the WWE domain alone: ten times tighter
[6]
  pKd: 6.67
[7]
  activation of E2~Ub/lysine reactivity: not activated
